Assay results from PubChem BioAssay AID504830 (Southern Research Specialized Biocontainment Screening …, 2011).

Test system: HEp-2 cells, RSV plaque reduction, virus titer
Assay: RSV titer reduction by inhibitors, cell-based, plaque reduction (AID 504830)
Conditions: at 25 µM; stronger effect = lower value
Outline: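 Material: RSV Long-infected HEp-2 cells | Measured by: HEp-2 plaque titration, 1% Avicel overlay, six days, neutral red stain | Incubation: 2 h infection, then 48 h compound exposure at 37 °C | Doses: Compound added after virus wash, 0.5% DMSO final | Reagent: RSV Long, MOI 0.1, 2 h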

Cc1ccc(NC(=O)C2CCCN2S(=O)(=O)c2cccc3cccnc23)c(C)c1 (centres undefined)
log virus titer change: -2.1

COc1ccc(C)c(NC(=O)[C@@H]2CCCN2S(=O)(=O)c2cccc3cccnc23)c1
log virus titer change: -1

Cc1ccc(NC(=O)[C@@H]2CCCN2S(=O)(=O)c2cccc3cccnc23)c(C)c1
log virus titer change: -1

Cc1ccc(C)c(NC(=O)[C@@H]2CCCN2S(=O)(=O)c2cccc3cccnc23)c1
log virus titer change: -2
